Source: ChEMBL document CHEMBL2177092, “Phosphoramidate ProTides of the anticancer agent FUDR successfully deliver the preformed bioactive monophosphate in cells and confer advantage over the parent nucleoside” (J Med Chem, 2011)

Tests used:
CCRF-CEM [1] = assay: Cytostatic activity against human CEM/0 cells after 72 hrs by cell counting; type: functional, cell-based
Summary of the method: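 Suspension leukemia cells in DMEM with 10% FBS, 10 mM Hepes and 1 mM sodium pyruvate at 37 °C under 5% CO2. Seeded at 60 000 cells/well with graded compound levels. Grown 48 h (L1210) or 72 h (CEM), then counted by Coulter counter. […] Mean ± SD of two to four independent experiments.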

L1210 [2] = assay: Cytostatic activity against Mycoplasma hyorhinis-infected mouse L1210 cells after 48 hrs by cell counting; type: functional, cell-based; conditions: L1210, 48 h
Summary of the method: (§1)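 Suspension leukemia cells in DMEM with 10% FBS, 10 mM Hepes and 1 mM sodium pyruvate at 37 °C under 5% CO2. Seeded at 60 000 cells/well with graded compound levels. Grown 48 h (L1210) or 72 h (CEM), then counted by Coulter counter. Mean ± SD of two to four independent experiments.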

L1210 [3] = assay: Ratio of IC50 for Mycoplasma hyorhinis-infected mouse L1210 cells to IC50 for mouse L1210/0 cells after 48 hrs by cell counting; type: functional
Summary of the method: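 Murine L1210/0 cells were compared with L1210/TK cells, selected for resistance to 5-bromo-2'-dUrd, and with L1210.Hyor cells, chronically infected with Mycoplasma hyorhinis. Cells were grown in DMEM with 10% FBS, 10 mM Hepes and 1 mM pyruvate at 37 °C and 5% CO2, then seeded at 60 000 cells/well with compound. They were Coulter-counted after 48 h. […] Mean of 2–4 experiments.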

CCRF-CEM [4] = assay: Cytostatic activity against thymidine-kinase deficient human CEM cells after 72 hrs by cell counting; type: functional, cell-based; summary of the method: as §1
[5] = Cytostatic activity against mouse L1210/0 cells after 48 hrs by cell counting; type: functional, cell-based; conditions: L1210/0, 48 h; summary of the method: as §1
L1210 [6] = assay: Cytostatic activity against thymidine-kinase deficient mouse L1210 cells after 48 hrs by cell counting; type: functional, cell-based; conditions: L1210, 48 h; summary of the method: as §1
HeLa [7] = assay: Cytostatic activity against thymidine-kinase deficient human HeLa cells […]; type: functional, cell-based
HeLa [8] = assay: Cytostatic activity against human HeLa cells […] by cell counting; type: functional, cell-based

CC(C)C[C@H](NP(=O)(OC[C@H]1O[C@@H](n2cc(F)c(=O)[nH]c2=O)C[C@@H]1O)Oc1cccc2ccccc12)C(=O)OCc1ccccc1 (mixture of isomers)
IC50 (CCRF-CEM [1]): 0.13 µM
IC50 (L1210 [2]): 0.048 µM
Ratio IC50 (L1210 [3]): 1.7
IC50 (CCRF-CEM [4]): 30 µM
IC50 [5]: 0.029 µM
IC50 (L1210 [6]): 1.5 µM
IC50 (HeLa [7]): 9.4 µM
IC50 (HeLa [8]): 0.08 µM

CSCC[C@H](NP(=O)(OC[C@H]1O[C@@H](n2cc(F)c(=O)[nH]c2=O)C[C@@H]1O)Oc1cccc2ccccc12)C(=O)OCc1ccccc1 (mixture of isomers)
IC50 (CCRF-CEM [1]): 0.19 µM
IC50 (L1210 [2]): 0.2 µM
Ratio IC50 (L1210 [3]): 3.7
IC50 (CCRF-CEM [4]): 11 µM
IC50 [5]: 0.054 µM
IC50 (L1210 [6]): 1.9 µM
IC50 (HeLa [7]): 8.3 µM
IC50 (HeLa [8]): 0.087 µM

C[C@H](NP(=O)(OC[C@H]1O[C@@H](n2cc(F)c(=O)[nH]c2=O)C[C@@H]1O)Oc1cccc2ccccc12)C(=O)OCCC(C)(C)C (mixture of isomers)
IC50 (CCRF-CEM [1]): 0.053 µM
IC50 (L1210 [2]): 0.032 µM
Ratio IC50 (L1210 [3]): 2.7
IC50 (CCRF-CEM [4]): 0.19 µM
IC50 [5]: 0.012 µM
IC50 (L1210 [6]): 0.062 µM
IC50 (HeLa [7]): 1.3 µM
IC50 (HeLa [8]): 0.078 µM

CC(C)[C@H](NP(=O)(OC[C@H]1O[C@@H](n2cc(F)c(=O)[nH]c2=O)C[C@@H]1O)Oc1cccc2ccccc12)C(=O)OC1CCCCC1 (mixture of isomers)
IC50 (CCRF-CEM [1]): 0.8 µM
IC50 (L1210 [2]): 1.29 µM
Ratio IC50 (L1210 [3]): 1.08
IC50 (CCRF-CEM [4]): 46 µM
IC50 [5]: 1.2 µM
IC50 (L1210 [6]): 35 µM
IC50 (HeLa [7]): 27 µM
IC50 (HeLa [8]): 0.67 µM

C[C@H](NP(=O)(OC[C@H]1O[C@@H](n2cc(F)c(=O)[nH]c2=O)C[C@@H]1O)Oc1cccc2ccccc12)C(=O)OC1CCCC1 (mixture of isomers)
IC50 (CCRF-CEM [1]): 0.035 µM
IC50 (L1210 [2]): 0.024 µM
Ratio IC50 (L1210 [3]): 1.5
IC50 (CCRF-CEM [4]): 0.92 µM
IC50 [5]: 0.016 µM
IC50 (L1210 [6]): 0.13 µM
IC50 (HeLa [7]): 2.2 µM
IC50 (HeLa [8]): 0.071 µM

C[C@H](NP(=O)(OC[C@H]1O[C@@H](n2cc(F)c(=O)[nH]c2=O)C[C@@H]1O)Oc1cccc2ccccc12)C(=O)OC1CCOCC1 (mixture of isomers)
IC50 (CCRF-CEM [1]): 0.11 µM
IC50 (L1210 [2]): 0.48 µM
Ratio IC50 (L1210 [3]): 11.7
IC50 (CCRF-CEM [4]): 43 µM
IC50 [5]: 0.041 µM
IC50 (L1210 [6]): 27 µM
IC50 (HeLa [7]): 15 µM
IC50 (HeLa [8]): 0.13 µM

O=C(OCc1ccccc1)[C@H](Cc1ccccc1)NP(=O)(OC[C@H]1O[C@@H](n2cc(F)c(=O)[nH]c2=O)C[C@@H]1O)Oc1ccccc1 (mixture of isomers)
IC50 (CCRF-CEM [1]): 0.25 µM
IC50 (L1210 [2]): 0.56 µM
Ratio IC50 (L1210 [3]): 35
IC50 (CCRF-CEM [4]): 11 µM
IC50 [5]: 0.016 µM
IC50 (L1210 [6]): 39 µM
IC50 (HeLa [7]): 12 µM
IC50 (HeLa [8]): 0.014 µM

C[C@H](NP(=O)(OC[C@H]1O[C@@H](n2cc(F)c(=O)[nH]c2=O)C[C@@H]1O)Oc1cccc2ccccc12)C(=O)OC1Cc2ccccc2C1 (mixture of isomers)
IC50 (CCRF-CEM [1]): 0.079 µM
IC50 (L1210 [2]): 0.042 µM
Ratio IC50 (L1210 [3]): 1.08
IC50 (CCRF-CEM [4]): 1 µM
IC50 [5]: 0.039 µM
IC50 (L1210 [6]): 40 µM
IC50 (HeLa [7]): 7.1 µM
IC50 (HeLa [8]): 0.1 µM

CCCCOC(=O)[C@H](C)NP(=O)(OC[C@H]1O[C@@H](n2cc(F)c(=O)[nH]c2=O)C[C@@H]1O)Oc1cccc2ccccc12 (mixture of isomers)
IC50 (CCRF-CEM [1]): 0.064 µM
IC50 (L1210 [2]): 0.021 µM
Ratio IC50 (L1210 [3]): 2.2
IC50 (CCRF-CEM [4]): 0.84 µM
IC50 [5]: 0.0095 µM
IC50 (L1210 [6]): 0.11 µM
IC50 (HeLa [7]): 2.7 µM
IC50 (HeLa [8]): 0.12 µM

CCCOC(=O)[C@H](C)NP(=O)(OC[C@H]1O[C@@H](n2cc(F)c(=O)[nH]c2=O)C[C@@H]1O)Oc1cccc2ccccc12 (mixture of isomers)
IC50 (CCRF-CEM [1]): 0.14 µM
IC50 (L1210 [2]): 0.036 µM
Ratio IC50 (L1210 [3]): 1.2
IC50 (CCRF-CEM [4]): 1.1 µM
IC50 [5]: 0.03 µM
IC50 (L1210 [6]): 0.16 µM
IC50 (HeLa [7]): 2.5 µM
IC50 (HeLa [8]): 0.11 µM

CCOC(=O)[C@H](C)NP(=O)(OC[C@H]1O[C@@H](n2cc(F)c(=O)[nH]c2=O)C[C@@H]1O)Oc1ccccc1 (mixture of isomers)
IC50 (CCRF-CEM [1]): 0.92 µM
IC50 (L1210 [2]): 0.54 µM
Ratio IC50 (L1210 [3]): 5
IC50 (CCRF-CEM [4]): 14 µM
IC50 [5]: 0.11 µM
IC50 (L1210 [6]): 0.94 µM
IC50 (HeLa [7]): 9.8 µM
IC50 (HeLa [8]): 0.48 µM

CSCC[C@H](NP(=O)(OC[C@H]1O[C@@H](n2cc(F)c(=O)[nH]c2=O)C[C@@H]1O)Oc1ccccc1)C(=O)OCc1ccccc1 (mixture of isomers)
IC50 (CCRF-CEM [1]): 0.28 µM
IC50 (L1210 [2]): 0.76 µM
Ratio IC50 (L1210 [3]): 13
IC50 (CCRF-CEM [4]): 25 µM
IC50 [5]: 0.058 µM
IC50 (L1210 [6]): 4.1 µM
IC50 (HeLa [7]): 11 µM
IC50 (HeLa [8]): 0.15 µM
